Experimental data reported in ChEMBL document CHEMBL1143884, “Pyrimidine-based inhibitors of CaMKIIdelta” (Bioorg Med Chem Lett, 2008).

Columns and labels:
[1] = biological target: T1, Calcium/calmodulin-dependent protein kinase type II subunit delta (Homo sapiens, UniProt Q13557); test: Inhibition of cloned CaMK2delta
In short: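 Radiometric filter-binding assay. Recombinant CaMKIIδ in 50 mM PIPES pH 7, 0.2 mg/ml BSA, 1 mM DTT, preincubated with inhibitor. Reaction started with buffer containing MgCl2, ATP, CaCl2, calmodulin, [His5]Autocamtide-2 substrate and [γ-33P]ATP, run 3 min at RT. Stopped on P81 phosphocellulose filter, washed with 1% phosphoric acid, counted by scintillation.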

[2] = biological target: T1, Calcium/calmodulin-dependent protein kinase type II subunit delta; test: Inhibition of CaMK2delta-mediated vimentin phosphorylation in human HL2 cells at 5 uM after 1 hr by ELISA; type: cell-based
[3] = biological target: T1, Calcium/calmodulin-dependent protein kinase type II subunit delta; test: Inhibition of CaMK2delta-mediated vimentin phosphorylation in human HL2 cells after 1 hr by ELISA; type: cell-based
In short: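 HL-2 cells preincubated 1 h at 37 °C with inhibitor at increasing concentrations, then CaMKII activated with ionomycin for 15 min at 37 °C. Cells lysed in ice-cold lysis buffer and frozen at −80 °C before read-out.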

T1 sequence (Q13557 whole entry): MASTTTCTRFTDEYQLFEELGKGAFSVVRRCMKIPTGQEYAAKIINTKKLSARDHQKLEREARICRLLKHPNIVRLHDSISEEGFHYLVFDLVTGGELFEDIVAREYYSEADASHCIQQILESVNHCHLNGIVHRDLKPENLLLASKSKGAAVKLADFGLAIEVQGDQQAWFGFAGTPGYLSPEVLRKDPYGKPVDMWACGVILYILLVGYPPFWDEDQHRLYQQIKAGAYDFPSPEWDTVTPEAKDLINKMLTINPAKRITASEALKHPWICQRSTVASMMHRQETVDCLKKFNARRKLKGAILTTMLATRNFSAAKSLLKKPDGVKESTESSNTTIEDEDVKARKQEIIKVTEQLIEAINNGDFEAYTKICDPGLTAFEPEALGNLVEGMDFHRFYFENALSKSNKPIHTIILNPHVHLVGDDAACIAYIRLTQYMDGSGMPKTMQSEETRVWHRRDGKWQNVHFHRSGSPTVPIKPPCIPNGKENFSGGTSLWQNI

Which IC50 [1] does the source give for `C[C@H](Nc1cc(Nc2nccc(-c3ccc(CC(=O)O)cc3)n2)ccn1)c1ccccc1` here?
The IC50 was 3.42 µM.

With `O=C(O)c1ccc(-c2ccnc(Nc3ccncc3)n2)cc1` as the compound, how does the IC50 [1] read?
Its IC50 is 0.39 µM.

With `O=C(O)c1ccc(-c2ccnc(Nc3cccc(Cl)c3)n2)cc1` as the compound, how does the IC50 [1] read?
The IC50 was 0.042 µM.

What about the inhibition [2] of the same compound?
Its inhibition is 0%.

`Clc1cccc(Nc2nccc(-c3cccc(N4CCNCC4)c3)n2)c1` was tested. Which IC50 [1] did it give?
The IC50 was 0.009 µM.

What about the IC50 [3] of the same compound?
Its IC50 is 0.32 µM.

`Nc1cccc(-c2ccnc(Nc3cccc(Cl)c3)n2)c1` was tested. Which IC50 [1] did it give?
Its IC50 is 0.66 µM.

`COC(=O)c1ccc(-c2ccnc(Nc3ccccc3)n2)cc1` was tested. Which IC50 [1] did it give?
Its IC50 is greater than 20 µM.

What about the inhibition [2] of the same compound?
The inhibition was 0%.

How did the IC50 [1] turn out when `O=C(NO)c1ccc(-c2ccnc(Nc3ccccc3)n2)cc1` was run?
Its IC50 is 0.29 µM.

What about the inhibition [2] of the same compound?
Its inhibition is 90%.

How did the IC50 [1] turn out when `COC(=O)c1ccc(-c2ccnc(Nc3ccnc(N[C@@H](C)c4ccccc4)c3)n2)cc1` was run?
The IC50 was 1.69 µM.

With `C[C@H](Nc1cc(Nc2nccc(-c3ccc(C(=O)NO)cc3)n2)ccn1)c1ccccc1` as the compound, how does the IC50 [1] read?
The IC50 was 0.17 µM.

Which IC50 [1] does the source give for `C[C@H](Nc1cc(Nc2nccc(-c3cccc(F)c3)n2)ccn1)c1ccccc1` here?
Its IC50 is 1.28 µM.

Which IC50 [1] does the source give for `CNC(=O)c1ccc(-c2ccnc(Nc3ccnc(N[C@@H](C)c4ccccc4)c3)n2)cc1` here?
The IC50 was 0.72 µM.

With `C[C@H](Nc1cc(Nc2nccc(-c3ccc(N(C)C)cc3)n2)ccn1)c1ccccc1` as the compound, how does the IC50 [1] read?
The IC50 was 2.22 µM.

With `Nc1cc(Nc2nccc(-c3ccc(C(=O)O)cc3)n2)ccn1` as the compound, how does the IC50 [1] read?
The IC50 was 0.066 µM.

Which IC50 [1] does the source give for `Clc1cccc(Nc2nccc(-c3cccc(N4CCOCC4)c3)n2)c1` here?
The IC50 was 0.24 µM.

With `C[C@H](Nc1cc(Nc2nccc(-c3cccc(C(=O)O)c3)n2)ccn1)c1ccccc1` as the compound, how does the IC50 [1] read?
Its IC50 is 13 µM.

Which results are given for `c1ccc(Nc2nccc(-c3ccc(-c4nnn[nH]4)cc3)n2)cc1`?
IC50 [1]: 0.77 µM; inhibition [2]: 0%

With `NCCNc1cccc(-c2ccnc(Nc3cccc(Cl)c3)n2)c1` as the compound, how does the IC50 [1] read?
The IC50 was 0.012 µM.

What about the IC50 [3] of the same compound?
Its IC50 is 0.11 µM.

Which IC50 [1] does the source give for `Cc1cccc(-c2ccnc(Nc3ccnc(N[C@@H](C)c4ccccc4)c3)n2)c1` here?
Its IC50 is 0.92 µM.

`O=C(O)Cc1ccc(-c2ccnc(Nc3ccccc3)n2)cc1` was tested. Which IC50 [1] did it give?
Its IC50 is greater than 20 µM.

Which IC50 [1] does the source give for `Clc1cccc(Nc2nccc(-c3cccc(N4CCCCC4)c3)n2)c1` here?
The IC50 was 0.93 µM.

How did the IC50 [1] turn out when `C[C@H](Nc1cc(Nc2nccc(-c3cccc(-c4ccccc4)c3)n2)ccn1)c1ccccc1` was run?
The IC50 was 3.14 µM.

For `O=C(O)c1ccc(-c2ccnc(Nc3ccccc3)n2)cc1`, which IC50 [1] is on record?
Its IC50 is 0.064 µM.

And the inhibition [2]?
Its inhibition is 0%.

Which IC50 [1] does the source give for `C[C@H](Nc1cc(Nc2nccc(-c3ccc(-c4nnn[nH]4)cc3)n2)ccn1)c1ccccc1` here?
The IC50 was 2.26 µM.

For `CNC(=O)c1ccc(-c2ccnc(Nc3ccccc3)n2)cc1`, which IC50 [1] is on record?
Its IC50 is greater than 20 µM.

Which IC50 [1] does the source give for `C[C@H](Nc1cc(Nc2nccc(-c3ccc(Cl)cc3)n2)ccn1)c1ccccc1` here?
The IC50 was 2.87 µM.

Which IC50 [1] does the source give for `C[C@H](Nc1cc(Nc2nccc(-c3ccc(C(=O)O)cc3)n2)ccn1)c1ccccc1` here?
Its IC50 is 0.21 µM.
